Converted amounts (≈) assume the structure as drawn.
Tests used:
Assay type in all cases: functional
[1] = tested on: Escherichia coli; assay: Minimum inhibitory concentration was measured against Escherichia coli EC14
Procedure, shortened: (§1)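 Standard agar dilution method; MICs determined externally by an industrial partner rather than in the authors' lab.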

[2] = tested on: Escherichia coli; assay: cell growth was measured against Escherichia coli AN193 using liquid growth assay at 0h
Procedure, shortened: (§2)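 Overnight cultures diluted 1:500 into Luria broth containing EDDA 10 μg/mL, with or without test compound at 100 μg/mL. Turbidity read as absorbance at 650 nm (table heading) at 0, 2 and 8 h. SA240 is an iucD:Tn5 siderophore-deficient derivative of SA100. RW193 is E. coli K12 entA, fhuA-positive. AN193 is entA, fhuA-negative, lacking the ferrichrome receptor.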

[3] = tested on: Shigella flexneri; assay: cell growth was measured against Shigella flexneri SA240 using liquid growth assay at 0h; procedure, shortened: as §2
[4] = tested on: Salmonella; assay: Minimum inhibitory concentration was measured against salmonella 1135; procedure, shortened: as §1
[5] = tested on: Salmonella; assay: Minimum inhibitory concentration was measured against salmonella X514; procedure, shortened: as §1
[6] = tested on: Escherichia coli; assay: cell growth was measured against Escherichia coli RW193 using liquid growth assay at 8 hr; procedure, shortened: as §2
[7] = tested on: Staphylococcus epidermidis; assay: Minimum inhibitory concentration was measured against staphylococcus epidermidis 222; procedure, shortened: as §1
[8] = tested on: Escherichia coli; assay: cell growth was measured against Escherichia coli RW193 using liquid growth assay at 0h; procedure, shortened: as §2
[9] = tested on: Shigella flexneri; assay: cell growth was measured against Shigella flexneri SA240 using liquid growth assay at 2 hr; procedure, shortened: as §2
[10] = tested on: Streptococcus pneumoniae; assay: Minimum inhibitory concentration was measured against streptococcus pneumonia PARK; procedure, shortened: as §1
[11] = tested on: Escherichia coli; assay: cell growth was measured against Escherichia coli AN193 using liquid growth assay at 2 hr; procedure, shortened: as §2
[12] = tested on: Shigella flexneri; assay: cell growth was measured against Shigella flexneri SA240 using liquid growth assay at 8 hr; procedure, shortened: as §2
[13] = tested on: Escherichia coli; assay: cell growth was measured against Escherichia coli RW193 using liquid growth assay at 2 hr; procedure, shortened: as §2
[14] = tested on: Escherichia coli; assay: cell growth was measured against Escherichia coli AN193 using liquid growth assay at 8 hr; procedure, shortened: as §2
[15] = tested on: Pseudomonas; assay: Minimum inhibitory concentration was measured against Pseudomonas X528; procedure, shortened: as §1
[16] = tested on: Shigella flexneri; assay: The relative ability of compound to promote the growth of Shigella flexneri SA 100, a strain lacking the ability to synthesize siderophores was measured as zone stimulation at concentration of 0.1 mM
Procedure, shortened: (§3)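 S. flexneri SA100 grown overnight in Luria broth, seeded at 10^8/mL into Luria agar with EDDA (250 μg/mL). Compounds made as 10 mM aqueous stocks, diluted in water to 10, 1 or 0.1 mM. 10 μL applied on sterile paper disks. Incubated 37 °C, 18 h; diameters of growth-stimulation zones measured in mm.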

[17] = tested on: Shigella flexneri; assay: The relative ability of compound to promote the growth of Shigella flexneri SA 100, a strain lacking the ability to synthesize siderophores was measured as zone stimulation at concentration of 10 mM; procedure, shortened: as §3
[18] = tested on: Shigella flexneri; assay: The relative ability of compound to promote the growth of Shigella flexneri SA 100, a strain lacking the ability to synthesize siderophores was measured as zone stimulation at concentration of 1 mM; procedure, shortened: as §3

| SMILES | MIC [1] | Cell growth [2] | Cell growth [3] | MIC [4] | MIC [5] | Cell growth [6] | MIC [7] | Cell growth [8] | Cell growth [9] | MIC [10] | Cell growth [11] | Cell growth [12] | Cell growth [13] | Cell growth [14] | MIC [15] | Zone of stimulation [16] | Zone of stimulation [17] | Zone of stimulation [18] |
| --- | --- | --- | --- | --- | --- | --- | --- | --- | --- | --- | --- | --- | --- | --- | --- | --- | --- | --- |
| CC(=O)N(O)CCC[C@H](NC(=O)[C@H](CCCN(O)C(C)=O)NC(=O)[C@@H](N)CCCN(O)C(C)=O)C(=O)N[C@@H](C(=O)NC1C(=O)N2C(C(=O)O)=C(Cl)CC[C@H]12)c1ccc(O)cc1 (some centres undefined) | > 32 µg/mL | 0.001 | 0.001 | > 64 µg/mL | 0.06 µg/mL (≈ 0.068 µM) | 1.59 | > 128 µg/mL | 0.001 | 0.107 | > 64 µg/mL | 0.019 | 0.974 | 0.347 | 0.691 | > 128 µg/mL |  |  |  |
| CC(=O)N(O)CCC[C@H](NC(=O)[C@H](CCCN(O)C(C)=O)NC(=O)[C@@H](N)CCCN(O)C(C)=O)C(=O)N[C@@H](C(=O)NC1C(=O)N(OCC(=O)O)[C@H]1C)c1ccc(O)cc1 (some centres undefined) |  |  |  |  |  |  |  |  |  |  |  |  |  |  |  | 0 mm | 31 mm | 16 mm |
| CC(=O)N(O)CCC[C@H](NC(=O)[C@H](CCCN(O)C(C)=O)NC(=O)[C@@H](N)CCCN(O)C(C)=O)C(=O)N[C@@H](C(=O)NC1C(=O)N2C(C(=O)O)=C(Cl)CC[C@H]12)c1ccccc1 (some centres undefined) | > 64 µg/mL |  |  | > 128 µg/mL | 0.125 µg/mL (≈ 0.144 µM) |  | > 128 µg/mL |  |  | > 64 µg/mL |  |  |  |  | > 128 µg/mL |  |  |  |
| CC(=O)N(O)CCC[C@H](NC(=O)[C@H](CCCN(O)C(C)=O)NC(=O)[C@@H](N)CCCN(O)C(C)=O)C(=O)N[C@@H](C(=O)NC1C(=O)N(OCC(=O)O)[C@H]1C)c1ccccc1 (some centres undefined) |  |  |  |  |  |  |  |  |  |  |  |  |  |  |  | 0 mm | 28 mm | 12 mm |
| N[C@@H](C(=O)N[C@@H]1C(=O)N2C(C(=O)O)=C(Cl)CS[C@H]12)c1ccccc1.O [CEFACLOR] | 1 µg/mL |  |  | 1 µg/mL | 0.25 µg/mL |  | 2 µg/mL |  |  | 0.5 µg/mL |  |  |  |  | > 128 µg/mL |  |  |  |
| N[C@@H](C(=O)N[C@@H]1C(=O)N2C(C(=O)O)=C(Cl)CC[C@H]12)c1ccccc1 [LORACARBEF ANHYDROUS] | 0.5 µg/mL (≈ 1.43 µM) |  |  | 0.5 µg/mL (≈ 1.43 µM) | 0.25 µg/mL (≈ 0.715 µM) |  | 2 µg/mL (≈ 5.72 µM) |  |  | 1 µg/mL (≈ 2.86 µM) |  |  |  |  | > 128 µg/mL |  |  |  |

From ChEMBL document CHEMBL1125647, “Synthesis and siderophore and antibacterial activity of N5-acetyl-N5-hydroxy-L-ornithine-derived siderophore-beta-lactam conjugates: iron-transport-mediated drug delivery” (1991)
